From ChEMBL document CHEMBL3739352, “Anticonvulsant activity, crystal structures, and preliminary safety evaluation of N-trans-cinnamoyl derivatives of selected (un)modified aminoalkanols” (Eur J Med Chem, 2016)
Calls of active or inactive are those of the source. No cut-off for these calls is given here.

Assays:
[1] = test system: Mus musculus; test: Anticonvulsant activity in albino Carworth Farms No.1 mouse assessed as protection against subcutaneous dosed pentetrazol-induced seizures at 300 mg/kg, ip after 0.5 hrs; type: functional, organism-based
Procedure, shortened: (§1)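 Mouse i.p. screen in Carworth Farms No.1 albino mice at 30, 100 or 300 mg/kg in 0.5% methylcellulose. Testing was at 0.5 and 4 h after injection, by maximal electroshock or by subcutaneous pentetrazol challenge. Scoring was number protected / number used.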

[2] = test system: Mus musculus; test: Anticonvulsant activity in albino Carworth Farms No.1 mouse assessed as protection against subcutaneous dosed pentetrazol-induced seizures at 100 mg/kg, ip after 4 hrs; type: functional, organism-based; procedure, shortened: as §1
[3] = test system: Mus musculus; test: Anticonvulsant activity in albino Carworth Farms No.1 mouse assessed as protection against subcutaneous dosed pentetrazol-induced seizures at 100 mg/kg, ip after 0.5 hrs; type: functional, organism-based; procedure, shortened: as §1
[4] = test system: Mus musculus; test: Anticonvulsant activity in albino Carworth Farms No.1 mouse assessed as protection against subcutaneous dosed pentetrazol-induced seizures at 30 mg/kg, ip after 4 hrs; type: functional, organism-based; procedure, shortened: as §1
[5] = test system: Mus musculus; test: Anticonvulsant activity in albino Carworth Farms No.1 mouse assessed as protection against maximal electroshock-induced seizures at 100 mg/kg, ip after 4 hrs; type: functional, organism-based; procedure, shortened: as §1
[6] = test system: Mus musculus; test: Anticonvulsant activity in albino Carworth Farms No.1 mouse assessed as protection against maximal electroshock-induced seizures at 30 mg/kg, ip after 4 hrs; type: functional, organism-based; procedure, shortened: as §1
[7] = test system: Salmonella typhimurium; test: Mutagenicity in Salmonella typhimurium TA98 assessed as number of revertants at 500 ug/plate by Ames test (reference value: 23 +/- 3); type: toxicity, organism-based; settings: salmonella enterica subsp. enterica serovar typhimurium
[8] = test system: Salmonella typhimurium; test: Mutagenicity in Salmonella typhimurium TA98 assessed as number of revertants at 1000 ug/plate by Ames test (reference value: 23 +/- 3); type: toxicity, organism-based; settings: salmonella enterica subsp. enterica serovar typhimurium
[9] = test system: Salmonella typhimurium; test: Mutagenicity in Salmonella typhimurium TA100 assessed as mutagenic index at 100 ug/plate by Ames test; type: toxicity, organism-based; settings: salmonella enterica subsp. enterica serovar typhimurium
Procedure, shortened: (§2)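 Ames preincubation test. Strain culture was grown 12 h at 37 °C in nutrient broth, then mixed with compound in DMSO (final 4, 20, 100, 500, 1000 per plate) and buffer in top agar with trace histidine. This was plated on glucose minimal agar for 48 h at 37 °C. Mutagenic index = revertants with compound / DMSO control revertants, from three independent repeats.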

[10] = test system: Salmonella typhimurium; test: Mutagenicity in Salmonella typhimurium TA100 assessed as mutagenic index at 500 ug/plate by Ames test; type: toxicity, organism-based; settings: salmonella enterica subsp. enterica serovar typhimurium; procedure, shortened: as §2
[11] = test system: Salmonella typhimurium; test: Mutagenicity in Salmonella typhimurium TA100 assessed as assessed as mutagenic index at 1000 ug/plate by Ames test; type: toxicity, organism-based; settings: salmonella enterica subsp. enterica serovar typhimurium; procedure, shortened: as §2
[12] = test system: Salmonella typhimurium; test: Mutagenicity in Salmonella typhimurium TA1535 assessed as assessed as mutagenic index at 4 ug/plate by Ames test; type: toxicity, organism-based; settings: salmonella enterica subsp. enterica serovar typhimurium; procedure, shortened: as §2
[13] = test system: Salmonella typhimurium; test: Mutagenicity in Salmonella typhimurium TA1535 assessed assessed as mutagenic index at 100 ug/plate by Ames test; type: toxicity, organism-based; settings: salmonella enterica subsp. enterica serovar typhimurium
[14] = test system: Salmonella typhimurium; test: Mutagenicity in Salmonella typhimurium TA98 assessed as mutagenic index at 4 ug/plate by Ames test; type: toxicity, organism-based; settings: salmonella enterica subsp. enterica serovar typhimurium
[15] = test system: Salmonella typhimurium; test: Mutagenicity in Salmonella typhimurium TA98 assessed as mutagenic index at 20 ug/plate by Ames test; type: toxicity, organism-based; settings: salmonella enterica subsp. enterica serovar typhimurium
[16] = test system: Salmonella typhimurium; test: Mutagenicity in Salmonella typhimurium TA98 assessed as mutagenic index at 100 ug/plate by Ames test; type: toxicity, organism-based; settings: salmonella enterica subsp. enterica serovar typhimurium
[17] = test system: Salmonella typhimurium; test: Mutagenicity in Salmonella typhimurium TA98 assessed as mutagenic index at 1000 ug/plate by Ames test; type: toxicity, organism-based; settings: salmonella enterica subsp. enterica serovar typhimurium
[18] = test system: Mus musculus; test: Neurotoxicity in albino Carworth Farms No.1 mouse at 100 mg/kg, ip after 4 hrs by rotarod test; type: toxicity, organism-based; settings: in vivo
Procedure, shortened: (§3)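 Mice (albino Carworth Farms No.1) were dosed i.p. at 30, 100 or 300 mg/kg in 0.5% methylcellulose. They were tested 0.5 and 4 h later on a 1-inch knurled rod rotating at 6 rpm. Neurotoxicity was scored if a mouse could not stay on the rod for at least 1 min in each of three trials. Results are given as animals toxic/animals tested, with deaths noted.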

[19] = Lipophilicity of the compound using 90% methanol in water at 1 mg/ml by RT-TLC analysis; type: physicochemical; settings: buffer
Procedure, shortened: (§4)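 Reversed-phase TLC with a methanol–water mobile phase at the stated methanol content (v/v). Compounds were spotted from 1 mg/mL methanol solutions after 1 h chamber saturation and located under UV light. Rf was measured and RM = log(1/Rf − 1) calculated.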

[20] = Lipophilicity of the compound using 75% methanol in water at 1 mg/ml by RT-TLC analysis; type: physicochemical; settings: buffer; procedure, shortened: as §4
[21] = Lipophilicity of the compound using 65% methanol in water at 1 mg/ml by RT-TLC analysis; type: physicochemical; settings: buffer; procedure, shortened: as §4
[22] = Lipophilicity of the compound at 1 mg/ml by RT-TLC analysis relative to 0% methanol; type: physicochemical; settings: methanol/water
Procedure, shortened: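 Reversed-phase TLC used methanol–water mobile phases of 95–65% methanol. Compounds were applied from 1 mg/mL methanol solutions after 1 h chamber saturation, with UV detection. RM = log(1/Rf − 1) was calculated at each methanol level and extrapolated linearly (RM = RM0 + bC) to 0% methanol to give RM0.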

[23] = test system: Salmonella typhimurium; test: Mutagenicity in Salmonella typhimurium TA98 assessed as number of revertants at 100 ug/plate by Ames test (reference value: 23 +/- 3); type: toxicity, organism-based; settings: salmonella enterica subsp. enterica serovar typhimurium
[24] = test system: Salmonella typhimurium; test: Mutagenicity in Salmonella typhimurium TA98 assessed as number of revertants at 20 ug/plate by Ames test (reference value: 23 +/- 3); type: toxicity, organism-based; settings: salmonella enterica subsp. enterica serovar typhimurium
[25] = test system: Salmonella typhimurium; test: Mutagenicity in Salmonella typhimurium TA98 assessed as number of revertants at 4 ug/plate by Ames test (reference value: 23 +/- 3); type: toxicity, organism-based; settings: salmonella enterica subsp. enterica serovar typhimurium
[26] = test system: Salmonella typhimurium; test: Mutagenicity in Salmonella typhimurium TA1535 assessed as number of revertants at 1000 ug/plate by Ames test (reference value: 10 +/- 3); type: toxicity, organism-based; settings: salmonella enterica subsp. enterica serovar typhimurium
[27] = test system: Salmonella typhimurium; test: Mutagenicity in Salmonella typhimurium TA1535 assessed as number of revertants at 20 ug/plate by Ames test (reference value: 10 +/- 3); type: toxicity, organism-based; settings: salmonella enterica subsp. enterica serovar typhimurium
[28] = test system: Salmonella typhimurium; test: Mutagenicity in Salmonella typhimurium TA100 assessed as number of revertants at 1000 ug/plate by Ames test (reference value: 77 +/-4); type: toxicity, organism-based; settings: salmonella enterica subsp. enterica serovar typhimurium
Procedure, shortened: (§5)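 Salmonella TA100 preincubation Ames assay: overnight-type 12 h broth culture at 37 °C, compound in DMSO at final 4–1000 per plate, top agar with trace histidine, glucose minimal agar, 48 h at 37 °C. Revertant colonies per plate were counted, with a DMSO negative control and a sodium azide positive control. Three independent repetitions were run.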

[29] = test system: Salmonella typhimurium; test: Mutagenicity in Salmonella typhimurium TA100 assessed as number of revertants at 500 ug/plate by Ames test (reference value: 77 +/-4); type: toxicity, organism-based; settings: salmonella enterica subsp. enterica serovar typhimurium; procedure, shortened: as §5
[30] = test system: Salmonella typhimurium; test: Mutagenicity in Salmonella typhimurium TA100 assessed as number of revertants at 100 ug/plate by Ames test (reference value: 77 +/-4); type: toxicity, organism-based; settings: salmonella enterica subsp. enterica serovar typhimurium; procedure, shortened: as §5
[31] = test system: Salmonella typhimurium; test: Mutagenicity in Salmonella typhimurium TA100 assessed as number of revertants at 4 ug/plate by Ames test (reference value: 77 +/-4); type: toxicity, organism-based; settings: salmonella enterica subsp. enterica serovar typhimurium; procedure, shortened: as §5
[32] = test system: Mus musculus; test: Neurotoxicity in albino Carworth Farms No.1 mouse at 300 mg/kg, ip after 0.5 hrs by rotarod test; type: toxicity, organism-based; settings: in vivo; procedure, shortened: as §3
[33] = test system: Mus musculus; test: Anticonvulsant activity in albino Carworth Farms No.1 mouse assessed as protection against maximal electroshock-induced seizures at 300 mg/kg, ip after 4 hrs; type: functional, organism-based; procedure, shortened: as §1
[34] = test system: Mus musculus; test: Neurotoxicity in albino Carworth Farms No.1 mouse at 300 mg/kg, ip after 4 hrs by rotarod test; type: toxicity, organism-based; settings: in vivo; procedure, shortened: as §3

Rm [19]	Rm [20]	SMILES	Activity [1]	Activity [2]	Activity [3]	Activity [4]	Activity [5]	Activity [6]	Activity [7]	Activity [8]	Activity_index [9]	Activity_index [10]	Activity_index [11]	Activity_index [12]	Activity_index [13]	Activity_index [14]	Activity_index [15]	Activity_index [16]	Activity_index [17]	Activity [18]	other results
-0.48	-0.19	O=C(/C=C/c1ccccc1)N1CCC(O)CC1	Active	inactive	inactive	inactive	inactive	inactive	22	20	1	0.9	0.9	0.5	0.9	1	0.8	0.7	0.9	Non-toxic	Rm [21]: 0.18; Rm [22]: 2.579; Activity [23]: 17; Activity [24]: 19; Activity [25]: 22; Activity [26]: 5; Activity [27]: 6; Activity [28]: 70; Activity [29]: 72; Activity [30]: 76; Activity [31]: 70
-0.58	-0.27	CC(O)CNC(=O)/C=C/c1ccccc1 (racemic)	Active	inactive	inactive	inactive	inactive	inactive	21	24	0.9	0.8	1	1.2	1.2	1.1	1	0.9	1	Non-toxic	Activity [32]: Non-toxic; Activity [33]: inactive; Activity [34]: Non-toxic; Rm [21]: 0.02; Rm [22]: 1.512; Activity [23]: 21; Activity [24]: 22; Activity [25]: 26; Activity [26]: 14; Activity [27]: 13; Activity [28]: 73; Activity [29]: 65; Activity [30]: 67; Activity [31]: 68
